How the values were obtained:
Mu-type opioid receptor [1] = target: T1, Mu-type opioid receptor (Homo sapiens, UniProt P35372); experiment: Binding affinity to MOR-1 expressed in CHO cells after 90 mins; format: cell-based; conditions: for Bmax: tested as the 125I-labelled form
Summary of the method: (§1)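 Saturation binding of the carrier-free 125I-radioligand (KD) in membranes of CHO cells stably transfected with the named opioid receptor. For one DOR-1 saturation, specific activity was diluted 10-fold to allow higher ligand concentrations. Curves were fit to a single site by nonlinear regression. KD is the mean ± SEM of at least 3 independent determinations.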

[2] = target: T2, Kappa-type opioid receptor (Homo sapiens, UniProt P41145); experiment: Displacement of [125I]-IBNtxA from KOR-1 expressed in CHO cells; format: cell-based
T2 sequence (P41145 whole entry): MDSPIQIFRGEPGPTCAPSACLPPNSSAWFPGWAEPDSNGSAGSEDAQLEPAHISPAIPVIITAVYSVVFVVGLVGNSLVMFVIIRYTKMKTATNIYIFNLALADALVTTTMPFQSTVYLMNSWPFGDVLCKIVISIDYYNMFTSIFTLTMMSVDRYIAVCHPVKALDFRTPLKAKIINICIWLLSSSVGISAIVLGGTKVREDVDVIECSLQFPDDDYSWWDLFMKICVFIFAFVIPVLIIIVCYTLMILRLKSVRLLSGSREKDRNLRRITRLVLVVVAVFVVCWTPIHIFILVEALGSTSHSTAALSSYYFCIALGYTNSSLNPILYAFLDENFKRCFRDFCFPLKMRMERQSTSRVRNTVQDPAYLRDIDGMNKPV

[3] = target: T2, Kappa-type opioid receptor; experiment: Displacement of [125I]-IBNalA from KOR-1 expressed in CHO cells; format: cell-based
[4] = target: T2, Kappa-type opioid receptor; experiment: Binding affinity to KOR-1 expressed in CHO cells after 90 mins; format: cell-based; conditions: for Bmax: tested as the 125I-labelled form; summary of the method: as §1
[5] = target: T3, Delta-type opioid receptor (Homo sapiens, UniProt P41143); experiment: Binding affinity to DOR-1 expressed in CHO cells after 90 mins; format: cell-based; conditions: for Bmax: tested as the 125I-labelled form; summary of the method: as §1
T3 sequence (P41143 whole entry): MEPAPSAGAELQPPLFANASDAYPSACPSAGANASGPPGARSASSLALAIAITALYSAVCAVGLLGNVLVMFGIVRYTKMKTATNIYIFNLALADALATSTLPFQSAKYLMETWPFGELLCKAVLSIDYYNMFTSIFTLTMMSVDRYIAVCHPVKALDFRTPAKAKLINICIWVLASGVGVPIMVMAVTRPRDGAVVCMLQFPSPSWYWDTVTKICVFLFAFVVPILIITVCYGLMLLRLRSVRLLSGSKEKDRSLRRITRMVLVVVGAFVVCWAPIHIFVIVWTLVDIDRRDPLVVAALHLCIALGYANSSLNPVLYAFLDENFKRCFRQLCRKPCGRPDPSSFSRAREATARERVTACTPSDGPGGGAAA

Mu-type opioid receptor [6] = target: T1, Mu-type opioid receptor; experiment: Displacement of [3H]-DAMGO from MOR-1 expressed in CHO cells after 150 mins; format: cell-based
Summary of the method: (§2)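 Competition binding in membranes of CHO cells stably transfected with MOR-1, DOR-1 or KOR-1. Tracers were 1 nM 3H-DAMGO (MOR-1), 3H-DPDPE (DOR-1) or 3H-U69,593 (KOR-1). IC50 came from nonlinear regression and was converted to Ki. Values are the mean ± SEM of at least three independent replications.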

[7] = target: T2, Kappa-type opioid receptor; experiment: Displacement of [3H]-U69593 from KOR-1 expressed in CHO cells after 60 mins; format: cell-based; summary of the method: as §2
[8] = target: T3, Delta-type opioid receptor; experiment: Displacement of [3H]-DPDPE from DOR-1 expressed in CHO cells after 60 mins; format: cell-based; summary of the method: as §2
Mu-type opioid receptor [9] = target: T1, Mu-type opioid receptor; experiment: biochemical; format: cell-based, CHO
Mu-type opioid receptor [10] = target: T1, Mu-type opioid receptor; experiment: biochemical; format: cell-based, CHO; remark: listed apart in the source
Mu-type opioid receptor [11] = target: T1, Mu-type opioid receptor; experiment: biochemical; format: cell-based, CHO; remark: listed apart in the source

T1 sequence (P35372 whole entry): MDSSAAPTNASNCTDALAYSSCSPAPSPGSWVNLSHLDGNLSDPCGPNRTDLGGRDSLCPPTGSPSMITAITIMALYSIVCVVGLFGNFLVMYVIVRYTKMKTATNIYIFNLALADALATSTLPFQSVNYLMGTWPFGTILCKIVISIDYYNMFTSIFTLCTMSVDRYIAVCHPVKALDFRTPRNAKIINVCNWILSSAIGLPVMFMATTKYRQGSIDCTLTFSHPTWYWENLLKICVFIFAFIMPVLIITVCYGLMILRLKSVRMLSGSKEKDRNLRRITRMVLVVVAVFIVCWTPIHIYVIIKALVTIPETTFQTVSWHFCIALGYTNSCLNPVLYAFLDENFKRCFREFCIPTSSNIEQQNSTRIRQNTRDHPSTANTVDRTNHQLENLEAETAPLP

CN1CC[C@]23c4c5ccc(O)c4O[C@H]2[C@H](NC(=O)c2cccc([125I])c2)CC[C@@]3(O)[C@H]1C5
Kd (Mu-type opioid receptor [1]): 0.08 nM

N=C(N)Nc1ccc2[nH]c3c(c2c1)C[C@@]1(O)[C@H]2Cc4ccc(O)c5c4[C@@]1(CCN2CC1CC1)[C@H]3O5 [GUANIDINONALTRINDOLE]
Ki [2]: 0.15 nM | Ki [3]: 0.19 nM

C=CCN1CC[C@]23c4c5ccc(O)c4O[C@H]2[C@H](NC(=O)c2cccc([125I])c2)CC[C@@]3(O)[C@H]1C5
Kd (Mu-type opioid receptor [1]): 0.22 nM | Kd [4]: 0.05 nM | Kd [5]: 2.5 nM

C=CCN1CC[C@]23c4c5ccc(O)c4O[C@H]2[C@H](NC(=O)c2cccc(I)c2)CC[C@@]3(O)[C@H]1C5
Ki (Mu-type opioid receptor [6]): 0.7 nM | Ki [7]: 0.08 nM | Ki [8]: 2.55 nM | Bmax (Mu-type opioid receptor [1]): 1.18 pmol/mg | Bmax [4]: 1.15 pmol/mg | Bmax [5]: 2.7 pmol/mg

C=CCN1CC[C@]23CCCC[C@H]2[C@H]1Cc1ccc(O)cc13 [LEVALLORPHAN]
Ki (Mu-type opioid receptor [9]): 1.29 nM | Ki (Mu-type opioid receptor [10]): 1.69 nM | Ki (Mu-type opioid receptor [11]): 0.48 nM

CN1CC[C@]23c4c5ccc(O)c4O[C@H]2[C@H](NC(=O)c2cccc(I)c2)CC[C@@]3(O)[C@H]1C5
Ki (Mu-type opioid receptor [6]): 1.75 nM | Ki [7]: 9 nM | Bmax (Mu-type opioid receptor [1]): 1.49 pmol/mg

O=C(N[C@@H]1CC[C@@]2(O)[C@H]3Cc4ccc(O)c5c4[C@@]2(CCN3CC2CC2)[C@H]1O5)c1cccc([125I])c1
Kd (Mu-type opioid receptor [1]): 0.11 nM | Kd [4]: 0.027 nM | Kd [5]: 0.24 nM

O=C(N[C@@H]1CC[C@@]2(O)[C@H]3Cc4ccc(O)c5c4[C@@]2(CCN3CC2CC2)[C@H]1O5)c1cccc(I)c1
Ki (Mu-type opioid receptor [6]): 2.5 nM | Ki [7]: 0.23 nM | Ki [8]: 0.58 nM | Bmax (Mu-type opioid receptor [1]): 3.81 pmol/mg | Bmax [4]: 0.57 pmol/mg | Bmax [5]: 0.96 pmol/mg

Source: ChEMBL document CHEMBL1795226, “Generation of novel radiolabeled opiates through site-selective iodination” (Bioorg Med Chem Lett, 2011)
